In experiment [1] the target is Kappa-type opioid receptor (Cavia porcellus, UniProt P41144). Kind of experiment: Binding affinity was measured on opioid receptor kappa 1.
The species entered for a further experiment is Mus musculus. Kind of experiment: Inhibitory concentration of compound was measured in mouse vas deferens assay. Format: functional. The procedure, abridged: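 Mouse vas deferens bioassay, measuring inhibition of electrically evoked contractions. A [Leu5]enkephalin standard dose-response curve was run on each vas preparation, and the IC50 values were normalized accordingly.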

A further experiment is filed under the species Cavia porcellus. Kind of experiment: Inhibitory concentration of compound was measured in guinea pig ileum(GPI) assay. The experiment is classed as functional. The method, boiled down: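 Isolated guinea pig ileum, measuring inhibition of electrically evoked contractions. Each preparation received a [Leu5]enkephalin dose-response curve as standard, and the IC50 values were normalized to it.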

Experiment [2] deals with Kappa-type opioid receptor (Cavia porcellus) (UniProt P41144). Kind of experiment: Antagonist activity was evaluated in the guinea pig ileum assay against U50,488- selective agonist of opioid receptor kappa 1. The experiment is classed as functional, tissue-based. The procedure, abridged:
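Ke taken from agonist IC50 ratio in presence versus absence of antagonist; [Leu5]enkephalin dose-response on each ileum used to normalize IC50s. Three to six determinations, mean ± SEM.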

Experiment [3] has the same target. Kind of experiment: Antagonist activity was evaluated in the guinea pig ileum assay against Dyn A(1-13)-selective agonist of opioid receptor kappa 1. The experiment is classed as functional, tissue-based.
Experiment [4] addresses Delta-type opioid receptor (Mus musculus) (UniProt P32300). Kind of experiment: Antagonist activity was evaluated in the mouse vas deferens assay against DPDPE which is selective agonist of Delta receptor. The experiment is classed as functional, tissue-based. The procedure, abridged:
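Mouse vas deferens, electrically evoked contractions; delta antagonism against DPDPE at fixed antagonist 30 nM to 10 µM. Ke obtained from agonist IC50 ratio with versus without antagonist; each vas preparation standardized with [Leu5]enkephalin dose-response. Means of three to six determinations ± SEM.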

Experiment [5] deals with Mu-type opioid receptor (Cavia porcellus) (UniProt P97266). Kind of experiment: Antagonist activity was evaluated in the guinea pig ileum assay against TAPP-selective agonist of Mu receptor. Format: functional, tissue-based. The procedure, abridged: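 Mu antagonism in guinea pig ileum (electrically evoked contractions) versus agonist TAPP, fixed antagonist concentrations 100 nM to 5 µM. Ke computed from shift in agonist IC50 (with/without antagonist), IC50s normalized against per-tissue [Leu5]enkephalin standard. Mean of three to six runs ± SEM.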

Drawing on ChEMBL document CHEMBL1134588, “[2',6'-Dimethyltyrosine]dynorphin A(1-11)-NH2 analogues lacking an N-terminal amino group: potent and selective kappa opioid antagonists” (J Med Chem, 2001), this text covers Ki, IC50 and Ke for eight molecules.

What is called Ki is a measure of affinity in units of concentration, obtained from inhibition or displacement. For orientation: IC50 means the point on the concentration scale where inhibition reaches its midpoint. A lower IC50 goes with greater potency.

SMILES strings stand for the structures.

Sequence of Kappa-type opioid receptor (P41144 whole entry): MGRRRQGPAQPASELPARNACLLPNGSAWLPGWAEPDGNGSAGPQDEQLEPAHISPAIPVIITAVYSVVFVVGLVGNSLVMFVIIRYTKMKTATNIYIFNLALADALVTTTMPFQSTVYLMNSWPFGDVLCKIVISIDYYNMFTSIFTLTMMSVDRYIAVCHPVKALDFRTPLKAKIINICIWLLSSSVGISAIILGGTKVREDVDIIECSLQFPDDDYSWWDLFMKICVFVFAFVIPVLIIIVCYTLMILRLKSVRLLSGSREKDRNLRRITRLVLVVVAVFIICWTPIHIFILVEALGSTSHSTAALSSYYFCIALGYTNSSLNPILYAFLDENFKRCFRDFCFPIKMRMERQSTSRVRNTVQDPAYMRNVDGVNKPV
Sequence of Kappa-type opioid receptor (Cavia porcellus) (P41144 whole entry): as above
Sequence of Delta-type opioid receptor (Mus musculus) (P32300 whole entry): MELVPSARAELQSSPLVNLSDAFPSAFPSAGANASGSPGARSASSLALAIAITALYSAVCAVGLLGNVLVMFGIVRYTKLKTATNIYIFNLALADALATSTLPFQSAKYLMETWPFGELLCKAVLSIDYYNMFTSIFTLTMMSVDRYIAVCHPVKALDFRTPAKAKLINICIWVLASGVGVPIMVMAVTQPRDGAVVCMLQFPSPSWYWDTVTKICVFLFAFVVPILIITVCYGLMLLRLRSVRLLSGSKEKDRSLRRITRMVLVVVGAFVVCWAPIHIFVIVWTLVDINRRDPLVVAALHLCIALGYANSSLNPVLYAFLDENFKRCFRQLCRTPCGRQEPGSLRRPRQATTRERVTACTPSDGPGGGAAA
Sequence of Mu-type opioid receptor (Cavia porcellus) (P97266 whole entry): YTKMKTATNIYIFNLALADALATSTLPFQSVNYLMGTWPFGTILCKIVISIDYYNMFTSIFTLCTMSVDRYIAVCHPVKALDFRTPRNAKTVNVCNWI

In experiment [1], `Oc1ccc2c3c1O[C@H]1c4[nH]c5c(c4C[C@@]4(O)[C@@H](C2)N(CC2CC2)CC[C@]314)C[C@@]1(O)[C@H]2Cc3ccc(O)c4c3[C@@]1(CCN2CC1CC1)[C@H]5O4` [NORBINALTORPHIMINE] came in with a Ki of 0.81 nM. On the same count and under the same terms, to `CC[C@H](C)[C@H](NC(=O)[C@H](CCCN=C(N)N)NC(=O)[C@H](CCCN=C(N)N)NC(=O)[C@H](CC(C)C)NC(=O)[C@H](Cc1ccccc1)NC(=O)[C@@H](C)NC(=O)CNC(=O)[C@@H](C)Cc1c(C)cc(O)cc1C)C(=O)N[C@@H](CCCN=C(N)N)C(=O)N1CCC[C@H]1C(=O)N[C@@H](CCCCN)C(N)=O` belongs 2.47 nM; to `CC[C@H](C)[C@H](NC(=O)[C@H](CCCN=C(N)N)NC(=O)[C@H](CCCN=C(N)N)NC(=O)[C@H](CC(C)C)NC(=O)[C@H](Cc1ccccc1)NC(=O)[C@@H](C)NC(=O)CNC(=O)CCc1c(C)cc(O)cc1C)C(=O)N[C@@H](CCCN=C(N)N)C(=O)N1CCC[C@H]1C(=O)N[C@@H](CCCCN)C(N)=O`, 3.84 nM. Take `CC[C@H](C)[C@H](NC(=O)[C@H](CCCN=C(N)N)NC(=O)[C@H](CCCN=C(N)N)NC(=O)[C@H](CC(C)C)NC(=O)[C@H](Cc1ccccc1)NC(=O)CNC(=O)CNC(=O)[C@@H](N)Cc1ccc(O)cc1)C(=O)N[C@@H](CCCN=C(N)N)C(=O)N1CCC[C@H]1C(=O)N[C@@H](CCCCN)C(N)=O`: the IC50 turned out to be 12.9 nM in the experiment filed under Mus musculus and 0.456 nM in the experiment listed under Cavia porcellus. `CC[C@H](C)[C@H](NC(=O)[C@H](CCCNC(=N)N)NC(=O)[C@H](CCCNC(=N)N)NC(=O)[C@H](CC(C)C)NC(=O)[C@H](Cc1ccccc1)NC(=O)CNC(=O)CNC(=O)CCc1c(C)cc(O)cc1C)C(=O)N[C@@H](CCCNC(=N)N)C(=O)N1CCC[C@H]1C(=O)N[C@@H](CCCCN)C(N)=O` gave a Ki in experiment [1] of 3.49 nM. On to `CC[C@H](C)[C@H](NC(=O)[C@H](CCCNC(=N)N)NC(=O)[C@H](CCCNC(=N)N)NC(=O)[C@H](CC(C)C)NC(=O)[C@H](Cc1ccccc1)NC(=O)CNC(=O)CNC(=O)[C@@H](C)Cc1c(C)cc(O)cc1C)C(=O)N[C@@H](CCCNC(=N)N)C(=O)N1CCC[C@H]1C(=O)N[C@@H](CCCCN)C(N)=O`, for which the Ke in experiment [2] came to 3.92 nM; in experiment [3] it was 0.632 nM; in experiment [4], 3.22 µM; in experiment [5], 925 nM. `CC[C@H](C)[C@H](NC(=O)[C@H](CCCNC(=N)N)NC(=O)[C@H](CCCNC(=N)N)NC(=O)[C@H](CC(C)C)NC(=O)[C@H](Cc1ccccc1)NC(=O)CNC(=O)CNC(=O)CCc1ccc(O)cc1)C(=O)N[C@@H](CCCNC(=N)N)C(=O)N1CCC[C@H]1C(=O)N[C@@H](CCCCN)C(N)=O` gave an IC50 in the experiment listed under Mus musculus of 722 nM. The Ki in experiment [1] amounted to 30.7 nM.

Turning to `CC[C@H](C)[C@H](NC(=O)[C@H](CCCN=C(N)N)NC(=O)[C@H](CCCN=C(N)N)NC(=O)[C@H](CC(C)C)NC(=O)[C@H](Cc1ccccc1)NC(=O)CNC(=O)CNC(=O)[C@@H](N)Cc1c(C)cc(O)cc1C)C(=O)N[C@@H](CCCN=C(N)N)C(=O)N1CCC[C@H]1C(=O)N[C@@H](CCCCN)C(N)=O`, the IC50 in the experiment listed under Mus musculus was 0.377 nM; in the experiment filed under Cavia porcellus, 0.502 nM.
